Legend:
[1] = Negative chronotropic activity in guinea pig spontaneously beating right atrium assessed as decrease in atrial rate at 50 uM relative to control; format: functional, Cavia porcellus, Cardiac atrium; set-up: scale not given: the % may be the effect or the level left
Procedure, shortened: (§1)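 Guinea pig isolated atria, compound given at increasing doses. Left atrium driven at 1 Hz: percent decrease in developed tension (inotropy, EC50). Spontaneously beating right atrium: percent decrease in rate (chronotropy, EC30). Probit analysis (Litchfield-Wilcoxon), n = 6-7. Potencies not calculated when maximal effect <50%.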

[2] = Negative inotropic activity in guinea pig left atrium assessed as decrease in atrial tension at 50 uM relative to control; format: functional, Cavia porcellus, Cardiac atrium; set-up: scale not given: the % may be the effect or the level left
[3] = test system: Aorta; test: Vasorelaxant activity in potassium-depolarized guinea pig thoracic aorta assessed as inhibition of calcium-induced contraction at 50 uM; format: functional, Cavia porcellus; set-up: scale not given: the % may be the effect or the level left
[4] = Negative inotropic activity in guinea pig left atrium assessed as decrease in atrial tension; format: functional, tissue-based; settings: Cavia porcellus, Cardiac atrium
[5] = Negative chronotropic activity in guinea pig spontaneously beating right atrium assessed as decrease in atrial rate at 100 uM relative to control; format: functional, Cavia porcellus, Cardiac atrium; set-up: scale not given: the % may be the effect or the level left; procedure, shortened: as §1
[6] = test system: Aorta; test: Vasorelaxant activity in potassium-depolarized guinea pig thoracic aorta assessed as inhibition of calcium-induced contraction at 100 uM; format: functional, Cavia porcellus; set-up: scale not given: the % may be the effect or the level left
[7] = Negative inotropic activity in guinea pig left atrium assessed as decrease in atrial tension at 100 uM relative to control; format: functional, Cavia porcellus, Cardiac atrium; set-up: scale not given: the % may be the effect or the level left; procedure, shortened: as §1
[8] = test system: Heart; test: Effect on cardiac activity in guinea pig spontaneously beating heart assessed as change in coronary perfusion pressure at 1 uM relative to control; format: functional, Cavia porcellus
Procedure, shortened: (§2)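 Isolated perfused, spontaneously beating guinea pig heart. Readouts: +(dP/dt)max (maximal rate of rise of left ventricular pressure), heart rate from ECG, coronary perfusion pressure, PR interval. Given as percent change from basal at the highest concentration tested (1 µM), mean ± SEM. pEC50 taken from log concentration-response curves, n = 4-6.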

[9] = test system: Heart; test: Effect on cardiac activity in guinea pig spontaneously beating heart assessed as change in atrioventricular conduction time at 1 uM relative to control; format: functional, Cavia porcellus; procedure, shortened: as §2
[10] = test system: Heart; test: Effect on cardiac activity in guinea pig spontaneously beating heart assessed as change in left ventricular pressure at 1 uM relative to control; format: functional, Cavia porcellus; procedure, shortened: as §2
[11] = test system: Heart; test: Effect on cardiac activity in guinea pig spontaneously beating heart assessed as change in heart rate at 1 uM relative to control; format: functional, Cavia porcellus; procedure, shortened: as §2
[12] = Negative chronotropic activity in guinea pig spontaneously beating right atrium assessed as decrease in atrial rate at 1 uM relative to control; format: functional, Cavia porcellus, Cardiac atrium; set-up: scale not given: the % may be the effect or the level left
[13] = test system: Aorta; test: Vasorelaxant activity in potassium-depolarized guinea pig thoracic aorta assessed as inhibition of calcium-induced contraction; format: functional, Cavia porcellus; set-up: scale not given: the % may be the effect or the level left
[14] = Negative inotropic activity in guinea pig left atrium assessed as decrease in atrial tension at 1 uM relative to control; format: functional, Cavia porcellus, Cardiac atrium; set-up: scale not given: the % may be the effect or the level left
[15] = Negative chronotropic activity in guinea pig spontaneously beating right atrium assessed as decrease in atrial rate at 10 uM relative to control; format: functional, Cavia porcellus, Cardiac atrium; set-up: scale not given: the % may be the effect or the level left; procedure, shortened: as §1
[16] = Negative inotropic activity in guinea pig left atrium assessed as decrease in atrial tension at 5 uM relative to control; format: functional, Cavia porcellus, Cardiac atrium; set-up: scale not given: the % may be the effect or the level left; procedure, shortened: as §1
[17] = Ratio of IC50 for L-type calcium channel in Wistar rat tail artery smooth muscle cells to EC50 for negative inotropic activity in guinea pig left atrium; set-up: species or system Cardiac atrium
[18] = target: T1, Voltage-gated L-type calcium channel (Rattus norvegicus, UniProt P22002+Q02485+P27732); test: Inhibition of L-type calcium channel in Wistar rat tail artery smooth muscle cells assessed as blockade of barium[…] current at 10 uM by whole cell patch-clamp assay
Procedure, shortened: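 Single smooth muscle cells isolated from rat tail main artery. Peak barium current through L-type channels [I_Ba(L)] recorded under cumulative concentrations, reported as percent inhibition. IC50 from log concentration-response curves, mean ± SEM, n = 4.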

[19] = target: T1, Voltage-gated L-type calcium channel; test: Inhibition of L-type calcium channel in Wistar rat tail artery smooth muscle cells assessed as blockade of barium[…] current by whole cell patch-clamp assay; settings: for Activity: rat
Procedure, shortened: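 Single smooth muscle cells isolated from rat tail main artery. Peak barium current through L-type channels [I_Ba(L)] recorded under cumulative concentrations, reported as percent inhibition.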

[20] = target: T1, Voltage-gated L-type calcium channel; test: Displacement of [3H]diltiazem from L-type calcium channel in Sprague-Dawley rat cardiac myocytes by liquid scintillation counting; format: cell-based; settings: for Activity: rat
[21] = Negative chronotropic activity in guinea pig spontaneously beating right atrium assessed as decrease in atrial rate at 5 uM relative to control; format: functional, Cavia porcellus, Cardiac atrium; set-up: scale not given: the % may be the effect or the level left
[22] = Negative inotropic activity in guinea pig left atrium assessed as decrease in atrial tension at 10 uM relative to control; format: functional, Cavia porcellus, Cardiac atrium; set-up: scale not given: the % may be the effect or the level left; procedure, shortened: as §1
[23] = Negative chronotropic activity in guinea pig spontaneously beating right atrium assessed as decrease in atrial rate; format: functional; settings: Cavia porcellus, Cardiac atrium; procedure, shortened: as §1
[24] = test system: Heart; test: Effect on cardiac activity in guinea pig spontaneously beating heart assessed as change in coronary perfusion pressure; settings: Cavia porcellus, read-out: pEC50 (converted)
[25] = test system: Heart; test: Effect on cardiac activity in guinea pig spontaneously beating heart assessed as change in left ventricular pressure; settings: Cavia porcellus, read-out: pEC50 (converted)
[26] = target: T1, Voltage-gated L-type calcium channel; test: Stimulation of [3H]diltiazem binding to L-type calcium channel in Sprague-Dawley rat cardiac myocytes at 1 uM by liquid scintillation counting; format: cell-based

Row | Compound | Activity [1] | Activity [2] | Activity [3] | EC50 [4] | Activity [5] | Activity [6] | Activity [7] | other results
1 | COc1ccc(C2(O)SC=C(C)n3c2noc3=O)cc1 (stereo not drawn) | 18% | 97% | 12% | 320 nM | – | – | – | –
2 | C/C(=C/[S+](C)[O-])n1c(C(=O)c2ccc(Cl)cc2)noc1=O (stereo not drawn) | – | 71% | – | 210 nM | 4% | 7% | – | –
3 | C=CCS/C=C(/C)n1c(C(=O)c2ccc(Br)cc2)noc1=O | 18% | – | – | 1290 nM | – | 21% | 89% | –
4 | C/C(=C/S(C)(=O)=O)n1c(C(=O)c2ccc(Cl)cc2)noc1=O | – | – | – | 1110 nM | 7% | 13% | 72% | –
5 | C/C(=C/[S][Ag])n1c(C(=O)c2ccc(Br)cc2)coc1=O | – | – | – | – | – | 26% | – | Activity [8]: -3%; Activity [9]: 30%; Activity [10]: 0%; Activity [11]: -4%; Activity [12]: 18%; Activity [13]: <30%; Activity [14]: 32%
6 | CCCCCCCCCS/C=C(/C)n1c(C(=O)c2ccc(Br)cc2)noc1=O | – | – | – | 1030 nM | 3% | 12% | 84% | –
7 | C/C(=C/[S][Ag])n1c(C(=O)c2ccc(Cl)cc2)noc1=O | – | – | 4% | – | 7% | – | – | Activity [13]: <30%; Activity [14]: 49%
8 | C/C(=C/SCC(C)C)n1c(C(=O)c2ccc(Cl)cc2)noc1=O | – | – | – | 2070 nM | 5% | 6% | 84% | –
9 | C/C(=C/SS/C=C(/C)n1c(C(=O)c2ccc(Cl)cc2)noc1=O)n1c(C(=O)c2ccc(Cl)cc2)noc1=O | – | – | – | 4390 nM | 4% | 6% | 72% | –
10 | C/C(=C/Sc1sc([N+](=O)[O-])cc1[N+](=O)[O-])n1c(C(=O)c2ccc(Br)cc2)noc1=O | – | – | 32% | 730 nM | – | – | – | Activity [15]: 27%; Activity [16]: 85%
11 | CS/C=C(/C)n1c(C(=O)c2ccc(Br)cc2)noc1=O | – | 95% | – | 410 nM | – | 10% | – | Ratio IC50 [17]: 60; Activity [15]: 2%; Activity [18]: Not Active; IC50 [19]: 25210 nM; Activity [19]: Dose-dependent effect; Ki [20]: 490 nM; Activity [20]: Dose-dependent effect; Activity [14]: <50%
12 | C/C(=C/SCc1ccccc1)n1c(C(=O)c2ccc(Cl)cc2)noc1=O | – | – | – | 1550 nM | 5% | 33% | 78% | –
13 | CC1=CSC(O)(c2ccc(Br)cc2)c2noc(=O)n21 (stereo not drawn) | 18% | 97% | 12% | 320 nM | – | – | – | Ratio IC50 [17]: 100; Activity [18]: Not Active; IC50 [19]: 33360 nM; Activity [19]: Dose-dependent effect; Ki [20]: 290 nM; Activity [20]: Dose-dependent effect; Activity [13]: <30%
14 | C/C(=C/SCC(C)C)n1c(C(=O)c2ccc(Br)cc2)noc1=O | – | – | – | 910 nM | 16% | 24% | 88% | –
15 | CCS/C=C(/C)n1c(C(=O)c2ccc(Cl)cc2)noc1=O | 30% | 75% | – | 2090 nM | – | 27% | – | –
16 | C=CCS/C=C(/C)n1c(C(=O)c2ccc(Cl)cc2)noc1=O | – | – | – | 1350 nM | – | 23% | 70% | Activity [21]: 6%

Row | Compound | Activity [1] | Activity [2] | Activity [3] | EC50 [4] | Activity [5] | Activity [6] | Activity [7] | other results
17 | CS/C=C(/C)n1c(C(=O)c2ccc(Cl)cc2)noc1=O | 10% | 71% | 8% | 1450 nM | – | – | – | –
18 | CCCS/C=C(/C)n1c(C(=O)c2ccc(Cl)cc2)noc1=O | 17% | – | – | 2190 nM | – | 15% | 84% | –
19 | C/C(=C/SS/C=C(/C)n1c(C(=O)c2ccc(Br)cc2)noc1=O)n1c(C(=O)c2ccc(Br)cc2)noc1=O | – | – | – | 1700 nM | 9% | 5% | 73% | Ki [20]: 200 nM
20 | CCS/C=C(/C)n1c(C(=O)c2ccc(Br)cc2)noc1=O | – | – | – | 1330 nM | 18% | 43% | 89% | –
21 | CC1=CSC(O)(c2ccc(Cl)cc2)c2noc(=O)n21 (stereo not drawn) | 18% | – | 26% | 800 nM | – | – | – | Activity [22]: 80%; Activity [13]: <30%
22 | COc1ccc([C@@H]2Sc3ccccc3N(CCN(C)C)C(=O)[C@@H]2OC(C)=O)cc1 [DILTIAZEM] | – | – | – | 790 nM | – | 88% | – | Activity [8]: -51%; EC30 [23]: 70 nM; Activity [9]: 34%; EC50 [24]: 21.9 nM; Activity [10]: -59%; Activity [22]: 78%; Activity [11]: -25%; Activity [12]: 94%; Activity [20]: Dose-dependent effect; EC50 [25]: 9.33 nM
23 | CCOC1(c2ccc(Br)cc2)SC=C(C)n2c1noc2=O (stereo not drawn) | – | 77% | 19% | 40 nM | – | – | – | Activity [8]: -9%; Activity [15]: 5%; Activity [9]: 32%; Activity [10]: -3%; Activity [11]: -14%
24 | CCCCCCCCCS/C=C(/C)n1c(C(=O)c2ccc(Cl)cc2)noc1=O | – | – | – | 670 nM | 2% | 5% | – | Activity [22]: 84%
25 | CCOC1(c2ccc(Cl)cc2)SC=C(C)n2c1noc2=O (stereo not drawn) | 16% | – | 28% | 270 nM | – | – | – | Activity [16]: 53%
26 | C/C(=C/[S+](C)[O-])n1c(C(=O)c2ccc(Br)cc2)noc1=O (stereo not drawn) | – | – | – | 480 nM | 33% | 2% | 89% | Ki [20]: 23680 nM
27 | CCCS/C=C(/C)n1c(C(=O)c2ccc(Br)cc2)noc1=O | – | – | – | 1220 nM | 10% | 26% | 80% | –
28 | C/C(=C/SCc1ccccc1)n1c(C(=O)c2ccc(Br)cc2)noc1=O | – | 80% | 6% | 1280 nM | – | – | – | Activity [15]: 31%
29 | CC1=CSC(O)(c2ccccc2)c2noc(=O)n21 (stereo not drawn) | 14% | – | 4% | 230 nM | – | – | – | Activity [22]: 95%
30 | C/C(=C/Sc1sc([N+](=O)[O-])cc1[N+](=O)[O-])n1c(C(=O)c2ccc(Cl)cc2)noc1=O | 15% | 67% | 35% | 1420 nM | – | – | – | –
31 | C/C(=C/S(C)(=O)=O)n1c(C(=O)c2ccc(Br)cc2)noc1=O | – | 73% | 6% | 280 nM | – | – | – | Activity [26]: 25%; Activity [21]: 7%

Source: ChEMBL document CHEMBL1153430 (J Med Chem, 2009)
